Experimental data from ChEMBL document CHEMBL6177914, “Human microbiome derived synthetic antimicrobial peptides with activity against Gram-negative, Gram-positive, and antibiotic resistant bacteria” (RSC Med Chem, 2025).
In brackets after ≈: the same amount, converted by molar mass. Activity calls are given as the source filed them. No cut-off for these calls is given here. Square brackets hold non-standard residues; d marks the D form. Peptide text beside a SMILES is read from it.

Assays:
Escherichia coli = test: Bactericidal activity against Escherichia coli ATCC 33694 assessed as inhibition of bacterial growth at MIC concentration incubated for 48 hrs by broth microdilution assay; type: functional, organism-based
How it was run: (§1)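 From broth-microdilution wells showing no growth, 10 µL was spotted onto agar and incubated 48 h at 37 °C. Plates were inspected for colonies. Fidaxomicin at 1 µM served as control.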

Pseudomonas aeruginosa = test: Bactericidal activity against Pseudomonas aeruginosa BAA 1744 assessed as inhibition of bacterial growth at MIC concentration incubated for 48 hrs by broth microdilution assay; type: functional, organism-based; how it was run: as §1
Salmonella enterica [1] = test: Bactericidal activity against Salmonella enterica ATCC 13314 assessed as inhibition of bacterial growth at MIC concentration incubated for 48 hrs by broth microdilution assay; type: functional, organism-based; how it was run: as §1
Salmonella enterica [2] = test: Antibacterial activity against Salmonella enterica ATCC 13314 assessed as inhibition of bacterial growth incubated for 24 hrs by absorbance based microplate reader analysis; type: functional
How it was run: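 Broth microdilution. An overnight single-colony culture in recommended broth was diluted 1:10 000, and peptide serial dilutions in DMSO were added (4 µL into 196 µL). Plates incubated 24 h at 37 °C, aerobic or anaerobic as required, then OD600 read. Inhibition was calculated against pathogen-only and blank wells.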

Staphylococcus aureus [3] = test: Induction of morphological changes in Staphylococcus aureus ATCC 25923 assessed as leakage of intracellular content at MIC concentration by transmission electron microscopic analysis; type: functional, organism-based
How it was run: (§2)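 Cells were pelleted at 4 °C, washed in 0.1 M PBS pH 7.2, and fixed overnight (4% formaldehyde, 1.25% glutaraldehyde, ruthenium red). Post-fixed in 1% OsO4, dehydrated through ethanol, embedded in epoxy resin and imaged by TEM.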

Staphylococcus aureus [4] = test: Induction of morphological changes in Staphylococcus aureus ATCC 25923 assessed as extracellular protrusions by measuring fragments of lysed cell wall at MIC concentration by transmission electron microscopic analysis; type: functional, organism-based; how it was run: as §2
Staphylococcus aureus [5] = test: Antibacterial activity against Staphylococcus aureus ATCC 25923 assessed as reduction in surviving bacteria at MIC concentration measured within 6 hrs by time-kill kinetic analysis; type: functional
How it was run: (§3)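 Samples (5 µL) taken at 0, 1, 2, 4, 6, 12, 18 and 24 h, tenfold diluted in 0.85% NaCl, and plated on TSA overnight at 37 °C for CFU counts. Two independent duplicates.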

Staphylococcus aureus [6] = test: Induction of morphological changes in Staphylococcus aureus ATCC 25923 assessed as appearance of detached fragments at MIC concentration by transmission electron microscopic analysis; type: functional, organism-based; how it was run: as §2
Staphylococcus aureus [7] = test: Antibacterial activity against Staphylococcus aureus ATCC 25923 assessed as reduction in bacterial growth at MIC concentration measured after 24 hrs by time-kill kinetic analysis; type: functional, organism-based; how it was run: as §3
Enterococcus faecium [8] = test: Bactericidal activity against vancomycin resistant Enterococcus faecium BAA 2317 assessed as inhibition of bacterial growth at MIC concentration incubated for 48 hrs by broth microdilution assay; type: functional, organism-based
How it was run: (§4)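 Plates were incubated 48 h at 37 °C and examined for colonies. A fidaxomicin-treated culture at 1 µM served as the control.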

Staphylococcus aureus [9] = test: Bactericidal activity against methicillin resistant Staphylococcus aureus BAA 2313 assessed as inhibition of bacterial growth at MIC concentration incubated for 48 hrs by broth microdilution assay; type: functional, organism-based; how it was run: as §4
Clostridioides difficile = test: Bactericidal activity against Clostridium difficile ATCC 43602 assessed as inhibition of bacterial growth at MIC concentration incubated for 48 hrs by broth microdilution assay; type: functional, organism-based; how it was run: as §1
Staphylococcus aureus [10] = test: Induction of morphological changes in Staphylococcus aureus ATCC 25923 assessed as cell damage at MIC concentration by transmission electron microscopic analysis; type: functional, organism-based; how it was run: as §2
Listeria monocytogenes = test: Bactericidal activity against Listeria monocytogenes ATCC 15313 assessed as inhibition of bacterial growth at MIC concentration incubated for 48 hrs by broth microdilution assay; type: functional, organism-based; how it was run: as §1
Staphylococcus aureus [11] = test: Antibacterial activity against Staphylococcus aureus ATCC 25923 assessed as reduction in colony forming units at MIC concentration measured after 2 hrs by time-kill kinetic analysis; type: functional; how it was run: as §3
[12] = Retention time of compound by RP-HPLC analysis; type: physicochemical
How it was run: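 Analytical reversed-phase HPLC.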

Staphylococcus aureus [13] = test: Bactericidal activity against Staphylococcus aureus ATCC 25923 assessed as inhibition of bacterial growth at MIC concentration incubated for 48 hrs by broth microdilution assay; type: functional, organism-based; how it was run: as §1
Enterococcus faecium [14] = test: Antibacterial activity against vancomycin resistant Enterococcus faecium BAA 2317 assessed as inhibition of bacterial growth incubated for 24 hrs by absorbance based microplate reader analysis; type: functional
How it was run: (§5)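 Broth microdilution. A single colony was grown 24 h in its recommended broth, then diluted 1:10 000 in the same medium. Peptide serial dilutions were added from DMSO stock at 4 µL per 196 µL inoculated medium. Plates were incubated aerobically or anaerobically as each pathogen requires, at 37 °C for 24 h, and OD600 was read. MIC was the lowest concentration giving 100% growth inhibition. Duplicate wells; assay repeated five times independently.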

Caco-2 = test: Anti-inflammatory activity in human Caco-2 cells infected with Clostridium difficile ATCC 43602 assessed as reduction in IL-8 level at MIC concentration by ELISA relative to control; type: functional; set-up: scale not given: the % may be the effect or the level left
How it was run: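 Caco-2 cells grown in DMEM + 10% FBS, 37 °C, 5% CO2, to 90% confluence, then seeded 30 000 cells/well and held 24 h. C. difficile was grown overnight anaerobically in meat broth, washed in PBS, and 1 µL of 0.5 OD600 culture added per 300 µL medium. […] Cytokine in supernatant measured by ELISA; three independent replicates.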

Staphylococcus aureus [15] = test: Antibacterial activity against methicillin resistant Staphylococcus aureus BAA 2313 assessed as inhibition of bacterial growth incubated for 24 hrs by absorbance based microplate reader analysis; type: functional
How it was run: as §5, with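 “read.” for “read. MIC was the lowest concentration giving 100% growth inhibition.”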

Row | Compound | Activity (Escherichia coli) | Activity (Pseudomonas aeruginosa) | Activity (Salmonella enterica [1]) | Activity (Salmonella enterica [2]) | Activity (Enterococcus faecium [8]) | Activity (Staphylococcus aureus [9]) | Activity (Clostridioides difficile) | Activity (Listeria monocytogenes) | Retention_time [12] [min] | Activity (Staphylococcus aureus [13]) | also measured
1 | CC[C@H](C)[C@@H]1NC(=O)CNC(=O)CNC(=O)[C@H](CO)NC(=O)[C@H]([C@@H](C)CC)NC(=O)[C@H](CCCCN)NC(=O)[C@H](CO)NC(=O)[C@H](CC(C)C)NC(=O)[C@@H](C(C)C)NC(=O)[C@@H]2CCCN2C(=O)[C@H]([C@@H](C)CC)NC(=O)[C@H](C(C)C)NC(=O)[C@H](CC(C)C)NC(=O)[C@@H]2CCCN2C(=O)CNC1=O (cyclo(LSKISGGIGPLVIP[dV])) | Active | Active | Active | inactive | Active | Active | Active | Active | 17.76 | Active | Activity (Staphylococcus aureus [3]): Active; Activity (Staphylococcus aureus [4]): Active; Activity (Staphylococcus aureus [5]): 5 log10CFU/ml; Activity (Staphylococcus aureus [6]): Active; Activity (Staphylococcus aureus [7]): Active; Activity (Staphylococcus aureus [10]): Active; Activity (Staphylococcus aureus [11]): 3 log10CFU/ml; MIC (Enterococcus faecium [14]; read-out: MIC100): 1.5 µM (≈ 2.15 µg/mL)
2 | H-SGGIGPLVIP-NH2 | Active | Active | Active | inactive | Active | Active | Active | Active | 13.82 | Active | Activity (Caco-2): 6%; Activity (Staphylococcus aureus [15]): inactive; Activity (Enterococcus faecium [14]): inactive
